BindingDB's records for doi:10.1016/j.bmc.2011.08.039 (Ludwig-Maximilians-University Munich, 2011)

Assays:
[1] = target: T1, Sodium- and chloride-dependent GABA transporter 2 (Mus musculus, UniProt P31649); experiment: Inhibition of mouse GAT2-mediated [3H]GABA uptake expressed in human HEK cells
T1 sequence (P31649 whole entry): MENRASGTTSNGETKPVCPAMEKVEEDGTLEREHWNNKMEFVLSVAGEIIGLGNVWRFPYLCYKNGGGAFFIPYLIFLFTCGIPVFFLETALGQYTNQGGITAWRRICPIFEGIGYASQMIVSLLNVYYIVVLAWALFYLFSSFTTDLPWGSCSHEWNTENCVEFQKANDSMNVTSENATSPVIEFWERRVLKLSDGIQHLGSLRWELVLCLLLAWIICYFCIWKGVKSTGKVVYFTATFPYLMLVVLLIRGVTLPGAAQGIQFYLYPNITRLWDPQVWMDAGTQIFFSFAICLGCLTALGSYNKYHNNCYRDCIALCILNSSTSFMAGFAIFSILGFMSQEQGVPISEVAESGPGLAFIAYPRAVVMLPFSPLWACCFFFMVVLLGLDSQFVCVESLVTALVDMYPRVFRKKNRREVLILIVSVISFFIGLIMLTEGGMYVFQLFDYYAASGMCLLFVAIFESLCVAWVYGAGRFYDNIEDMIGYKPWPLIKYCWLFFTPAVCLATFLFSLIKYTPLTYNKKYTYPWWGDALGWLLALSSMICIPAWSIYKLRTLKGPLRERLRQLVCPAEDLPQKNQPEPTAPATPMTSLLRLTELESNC
In short: (§1)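 Specific [3H]GABA uptake was measured at the murine transporter subtype, and results are given as pIC50 ± SEM from three independent experiments, each run in triplicate.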

[2] = target: T2, Sodium- and chloride-dependent GABA transporter 3 (Mus musculus, UniProt P31650); experiment: Inhibition of mouse GAT3-mediated [3H]GABA uptake expressed in human HEK cells; in short: as §1
T2 sequence (P31650 whole entry): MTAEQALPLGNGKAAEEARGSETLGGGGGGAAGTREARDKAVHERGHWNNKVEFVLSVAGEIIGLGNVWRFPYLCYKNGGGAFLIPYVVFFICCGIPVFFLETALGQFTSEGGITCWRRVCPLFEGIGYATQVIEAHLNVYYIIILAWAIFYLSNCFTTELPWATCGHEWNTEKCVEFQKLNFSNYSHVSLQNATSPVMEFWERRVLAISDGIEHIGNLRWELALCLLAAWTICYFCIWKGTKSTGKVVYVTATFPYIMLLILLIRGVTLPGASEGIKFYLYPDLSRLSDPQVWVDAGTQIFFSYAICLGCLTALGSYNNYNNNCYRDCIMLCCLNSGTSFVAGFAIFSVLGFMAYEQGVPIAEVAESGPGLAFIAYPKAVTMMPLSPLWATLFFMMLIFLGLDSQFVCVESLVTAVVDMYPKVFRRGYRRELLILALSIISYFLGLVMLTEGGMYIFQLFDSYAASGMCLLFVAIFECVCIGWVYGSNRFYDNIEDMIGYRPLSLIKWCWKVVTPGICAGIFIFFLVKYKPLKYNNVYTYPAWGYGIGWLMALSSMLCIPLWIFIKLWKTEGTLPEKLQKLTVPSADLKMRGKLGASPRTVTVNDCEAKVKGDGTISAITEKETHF

[3] = Inhibition of mouse GAT2-mediated [3H]GABA uptake expressed in BHK cells
[4] = Inhibition of mouse GAT3-mediated [3H]GABA uptake expressed in BHK cells

Row | Compound | IC50 [1] [µM] | IC50 [2] [µM] | IC50 [3] [µM] | IC50 [4] [µM]
1 | c1ccc(Cn2nnnc2CNCCCC(c2ccccc2)c2ccccc2)cc1 | 15.5 | 40.7 |  | 
2 | c1ccc(C(NCc2nnnn2C2CCCCC2)c2ccccc2)cc1 |  | 24.5 |  | 
3 | COc1ccccc1C1(O)CCN(CCCn2c3ccccc3c3ccccc32)CC1 | 8.13 | 11.7 | 1.41 | 40.7
4 | CC(C)(C)CC(C)(C)n1nnnc1CNCC=C(c1ccccc1)c1ccccc1 | 10.2 | 22.9 |  | 
5 | C(CNCc1nnnn1Cc1ccccc1)=C(c1ccccc1)c1ccccc1 | 24.5 | 34.7 |  | 
6 | CC(C)(C)CC(C)(C)n1nnnc1CNC(c1ccccc1)c1ccccc1 |  | 60.3 |  | 
7 | c1ccc(Cn2nnnc2CNCC(c2ccccc2)c2ccccc2)cc1 |  | 44.7 |  | 

Continued by falling IC50 [2], values first:

Row | IC50 [1] [µM] | IC50 [2] [µM] | Compound | IC50 [3] [µM] | IC50 [4] [µM]
8 |  | 21.4 | C(CCNCc1nnnn1C1CCCCC1)=C(c1ccccc1)c1ccccc1 |  | 
9 | 24.5 | 18.2 | C(CNCc1nnnn1C1CCCCC1)=C(c1ccccc1)c1ccccc1 |  | 
10 | 21.9 | 17.4 | c1ccc(C(CCCNCc2nnnn2C2CCCCC2)c2ccccc2)cc1 |  | 
11 |  | 16.2 | c1ccc(Cn2nnnc2CNC(c2ccccc2)c2ccccc2)cc1 |  | 
12 | 16.6 | 12.9 | CC(C)(C)CC(C)(C)n1nnnc1CNCCCC(c1ccccc1)c1ccccc1 |  | 
13 |  | 12.3 | CC(C)(C)CC(C)(C)n1nnnc1CNCCC=C(c1ccccc1)c1ccccc1 |  | 
14 |  | 8.13 | CC(C)(C)CC(C)(C)n1nnnc1CNCCC(c1ccccc1)c1ccccc1 |  | 
